This is an account of results in ChEMBL document CHEMBL1135463 (J Med Chem, 2002).

≈ marks a conversion by molar mass, not a printed value. Calls of active or inactive are those of the source. No cut-off for these calls is given here.

In general, GI50 refers to the concentration at which growth is held to half of that of the control. Low values mean more potent growth inhibition, high ones less potent growth inhibition. Usually MIC stands for the lowest concentration found to suppress growth. By IC50 is commonly meant the concentration that gives 50% inhibition. A lower IC50 goes with higher potency.

One experiment has as its system DU-145. Put plainly: In vitro growth inhibition of DU-145 (human prostate carcinoma) cell line. Format: functional.
Experiment [1] can be described thus: In vitro growth inhibition of NCI-H460 (human non-small cell lung carcinoma) cell line. In kind it is functional.
The subject of a further experiment is KM-20L2. Put plainly: In vitro growth inhibition of KM20L2 cell line. Format: functional. The following applies: Homo sapiens.
A further experiment has as its system BXPC-3. Put plainly: In vitro growth inhibition of BXPC-3 (human pancreatic adenocarcinoma) cell line. Format: functional.
For the next experiment, the system named is SF-268 (Homo sapiens). Put plainly: The concentration causing 50% reduction in the net protein increase (cell growth inhibition, GI50) against central nervous system (CNS) SF-268 cells.
In the next experiment the test system is MCF7. Put plainly: Cell growth inhibition of breast MCF-7 cells, expressed as 50% reduction in the net protein increase. Format: functional. The following applies: Homo sapiens.
The subject of the next experiment is P388. Put plainly: In vitro inhibition of P388 (murine leukemia) cell proliferation. In kind it is functional. The following applies: Mus musculus, read-out: ED50 (the source's name).
Experiment [2] has as its system Neisseria gonorrhoeae. Put plainly: The minimum inhibitory concentration (MIC) that inhibits all visible growth of the Neisseria gonorrhoeae (bacteria); value may range from (16 -32). Format: functional. The method, boiled down:
(§1)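 Broth microdilution following NCCLS reference methods (M7-A4 for aerobic bacteria, the yeast broth dilution standard for fungi). MIC is the lowest compound concentration giving optically clear wells, with no visible growth of the test organism.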

In experiment [3] the test system is Micrococcus luteus. Put plainly: the minimum inhibitory concentration (MIC) that inhibits all visible growth of the Micrococcus luteus (bacteria) at 64 ug/mL; NI is no inhibition. In kind it is functional, organism-based. In a few lines: as §1
Experiment [4] relates to Candida albicans. Put plainly: The minimum inhibitory concentration (MIC) that inhibits all visible growth of the Candida albicans (fungus) at 64 ug/mL; NI is no inhibition. Format: functional, organism-based. In a few lines: as §1
In experiment [5] the test system is Enterococcus faecalis. Put plainly: the minimum inhibitory concentration (MIC) that inhibits all visible growth of the Enterococcus faecalis (bacteria) at 64 ug/mL; NI is no inhibition. Format: functional, organism-based. The method, boiled down: as §1
Experiment [6] deals with Streptococcus pneumoniae. Put plainly: The minimum inhibitory concentration (MIC) that inhibits all visible growth of the Streptococcus pneumoniae (bacteria); MIC may range from (32 - 64). Format: functional. In a few lines: as §1
Another experiment relates to Escherichia coli. Put plainly: The minimum inhibitory concentration (MIC) that inhibits all visible growth of the Escherichia coli (bacteria) at 64 ug/mL; NI is no inhibition. Format: functional, organism-based. The method, boiled down: as §1
Experiment [7] concerns Staphylococcus aureus. Put plainly: The minimum inhibitory concentration (MIC) that inhibits all visible growth of the Staphylococcus aureus (bacteria) at 64 ug/mL; NI is no inhibition. Format: functional, organism-based. The method, boiled down:
as §1

Experiment [8] relates to Stenotrophomonas maltophilia. Put plainly: The minimum inhibitory concentration (MIC) that inhibits all visible growth of the Stenotrophomonas maltophilia (bacteria) at 64 ug/mL; NI is no inhibition. In kind it is functional, organism-based. The method, boiled down:
as §1

Another experiment relates to Enterobacter cloacae. Put plainly: The minimum inhibitory concentration (MIC) that inhibits all visible growth of the Enterobacter cloacae (bacteria) at 64 ug/mL; NI is no inhibition. Format: functional, organism-based. The method, boiled down: as §1
Experiment [9] relates to Enterococcus faecalis. Put plainly: The minimum inhibitory concentration (MIC) that inhibits all visible growth of the Enterococcus faecalis (bacteria) at 64 ug/mL; NI is no inhibition. Format: functional, organism-based. In a few lines: as §1
The subject of experiment [10] is Cryptococcus neoformans. Put plainly: Minimum inhibitory concentration (MIC) that inhibits all visible growth of the Cryptococcus neoformans (fungus). Format: functional. In a few lines:
as §1

Another experiment concerns SF-268. Put plainly: In vitro growth inhibition of central nervous system SF-268 cell line. Format: functional. To be noted: Homo sapiens.
In experiment [11] the test system is Candida albicans. Put plainly: The minimum inhibitory concentration (MIC) that inhibits all visible growth of the Candida albicans (fungus). Format: functional. The method, boiled down: as §1
The test system of experiment [12] is Streptococcus pneumoniae. Put plainly: The minimum inhibitory concentration (MIC) that inhibits all visible growth of the Streptococcus pneumoniae (bacteria). Format: functional. The method, boiled down: as §1
Another experiment has as its target Tubulin (Bos taurus, UniProt Q6B856+Q862L2+Q862F3). Put plainly: Inhibition of tubulin polymerization reported as IC50. In kind it is functional.
Experiment [13] concerns Staphylococcus aureus. Put plainly: The minimum inhibitory concentration (MIC) that inhibits all visible growth of the Staphylococcus aureus (bacteria). Format: functional. In a few lines: as §1
Experiment [14] has as its system Cryptococcus neoformans. Put plainly: Minimum inhibitory concentration (MIC) that inhibits all visible growth of the Cryptococcus neoformans (fungus). In kind it is functional. In a few lines: as §1
The subject of experiment [15] is Neisseria gonorrhoeae. Put plainly: The minimum inhibitory concentration (MIC) that inhibits all visible growth of the Neisseria gonorrhoeae (bacteria). In kind it is functional. The method, boiled down:
as §1

The test system of experiment [16] is Enterococcus faecalis. Put plainly: the minimum inhibitory concentration (MIC) that inhibits all visible growth of the Enterococcus faecalis (bacteria). In kind it is functional. The method, boiled down:
as §1

Experiment [17] deals with Micrococcus luteus. Put plainly: the minimum inhibitory concentration (MIC) that inhibits all visible growth of the Micrococcus luteus (bacteria). Format: functional. In a few lines:
as §1

Experiment [18] relates to Neisseria gonorrhoeae. Put plainly: The minimum inhibitory concentration (MIC) that inhibits all visible growth of the Neisseria gonorrhoeae (bacteria); value may ranges from (32 - 64). In kind it is functional. In a few lines:
as §1

In experiment [19] the test system is Cryptococcus neoformans. Put plainly: Minimum inhibitory concentration (MIC) that inhibits all visible growth of the Cryptococcus neoformans (fungus) at 64 ug/mL; NI is no inhibition. Format: functional, organism-based. In a few lines:
as §1

As to `COc1cc(/C=C/c2ccc(O)cc2)cc(OC)c1` [PTEROSTILBENE], the GI50 came out at 2.7 µg/mL (≈ 10.5 µM) with DU-145; 2.7 µg/mL (≈ 10.5 µM) in [1]; 3.4 µg/mL (≈ 13.3 µM) with KM-20L2; 6.5 µg/mL (≈ 25.4 µM) with BXPC-3; 4.3 µg/mL (≈ 16.8 µM) with SF-268 (Homo sapiens); 2.3 µg/mL (≈ 8.97 µM) in the experiment with MCF7. In the experiment with P388, the EC50 was 4.87 µg/mL (≈ 19 µM).

On to `COc1ccc(C(=O)c2cc(O)cc(OC)c2)cc1`, for which the MIC against Neisseria gonorrhoeae [2] was 32 µg/mL (≈ 124 µM); against Streptococcus pneumoniae [6], 64 µg/mL (≈ 248 µM); in the experiment with Cryptococcus neoformans [10], 64 µg/mL (≈ 248 µM). For the same molecule, the MIC entry (in the experiment with Micrococcus luteus [3]; in the experiment with Candida albicans [4]; in the experiment on Enterococcus faecalis [5]; with Escherichia coli; in the experiment with Staphylococcus aureus [7]; in experiment [8]) was “inactive” each time. In addition, the MIC entry with Enterobacter cloacae and in the experiment with Enterococcus faecalis [9] was “inactive” throughout. Also, the GI50 with DU-145 stood at 12.6 µg/mL (≈ 48.8 µM); in experiment [1], 10.3 µg/mL (≈ 39.9 µM); with KM-20L2 it was 16.2 µg/mL (≈ 62.7 µM); with BXPC-3, 15 µg/mL (≈ 58.1 µM); with MCF7, 14.2 µg/mL (≈ 55 µM); with SF-268 it was 13.9 µg/mL (≈ 53.8 µM). For the same molecule, the EC50 with P388 amounted to 13.4 µg/mL (≈ 51.9 µM).

Turning to `COc1cc(/C=C\c2ccc(O)cc2)cc(OC)c1`, the MIC against Candida albicans [11] was 64 µg/mL (≈ 250 µM); with Streptococcus pneumoniae [12], 16 µg/mL (≈ 62.4 µM); in the experiment with Staphylococcus aureus [13], 32 µg/mL (≈ 125 µM); against Cryptococcus neoformans [14], 16 µg/mL (≈ 62.4 µM); against Neisseria gonorrhoeae [15], 8 µg/mL (≈ 31.2 µM); in the experiment with Enterococcus faecalis [16], 32 µg/mL (≈ 125 µM). In the experiment on Micrococcus luteus [17], this molecule displayed an MIC of 8 µg/mL (≈ 31.2 µM). The GI50 is 2.3 µg/mL (≈ 8.97 µM) with DU-145; 2.8 µg/mL (≈ 10.9 µM) in experiment [1]; 11.9 µg/mL (≈ 46.4 µM) with KM-20L2; 12.6 µg/mL (≈ 49.2 µM) with BXPC-3; 3 µg/mL (≈ 11.7 µM) in the experiment with MCF7; 2.2 µg/mL (≈ 8.58 µM) in the experiment with SF-268. In addition, the IC50 on Tubulin was 29 µM. For the same molecule, the EC50 in the experiment on P388 turned out to be 2.95 µg/mL (≈ 11.5 µM).

As to `COc1cc(OC)cc(C(=O)c2ccc(O)cc2)c1`, the MIC result in the experiment on Micrococcus luteus [3], with Cryptococcus neoformans [19], in the experiment with Candida albicans [4], in the experiment with Enterococcus faecalis [5], in the experiment on Escherichia coli and with Staphylococcus aureus [7] was “inactive” in each case. For the same molecule, the MIC entry (in [8]; in the experiment with Enterobacter cloacae; in the experiment with Enterococcus faecalis [9]) was “inactive” throughout. Moreover, the GI50 amounted to 4.1 µg/mL (≈ 15.9 µM) with DU-145; 3 µg/mL (≈ 11.6 µM) in experiment [1]; 3.6 µg/mL (≈ 13.9 µM) in the experiment on KM-20L2; 4 µg/mL (≈ 15.5 µM) with BXPC-3; 2.2 µg/mL (≈ 8.52 µM) with MCF7; 3.8 µg/mL (≈ 14.7 µM) in the experiment on SF-268. Besides, the MIC in the experiment on Streptococcus pneumoniae [12] and in the experiment with Neisseria gonorrhoeae [18] was 64 µg/mL (≈ 248 µM) throughout. In the experiment on P388, the EC50 stood at 24.8 µg/mL (≈ 96 µM).
